Experimental data reported in ChEMBL document CHEMBL3758150, “Discovery and SAR of N-(1-((substituted piperidin-4-yl)methyl)-3-methoxypiperidin-4-yl)-2-methoxybenzamide derivatives: 5-Hydroxytryptamine receptor 4 agonist as a potent prokinetic agent” (Eur J Med Chem, 2016).

Experiments:
[1] = Solubility of the compound in distilled water; type: physicochemical
[2] = target: T1, 5-hydroxytryptamine receptor 4 (Homo sapiens, UniProt Q13639); assay: Displacement of [3H]-GR113808 from human 5-HT4 receptor expressed in African green monkey COS7 cell membranes after 30 mins by liquid scintillation counting analysis; set-up: species or system COS-7
In short: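 Membranes from Cos-7 cells expressing human 5-HT4: cells washed in PBS, pelleted, then resuspended in ice-cold 50 mM HEPES pH 7.4 and spun at 40,000 g for 30 min at 4 °C. Nonspecific binding was set with 10 μM 5-HT. IC50 came from linear regression of the displacement curve.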

Rattus norvegicus [3] = assay: Induction of gastric emptying rate in Sprague-Dawley rat at 5 mg/kg, iv administered prior to feeding measured after 30 mins; type: functional, Stomach
[4] = target: Voltage-gated inwardly rectifying potassium channel KCNH2 (Homo sapiens, UniProt Q12809); assay: Inhibition of human ERG channel by fluorescence polarization assay
[5] = target: 5-hydroxytryptamine receptor 4 (Rattus norvegicus, UniProt Q62758); assay: Agonist activity at 5-HT4 receptor in rat esophageal thoracic muscularis mucosae assessed as carbachol-induced contraction
In short: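 The distal 1.2 cm of rat esophagus was equilibrated 60 min in Krebs–Henseleit, washed every 15 min, with isometric force recording. Tissue was precontracted with 3 μM carbachol, then given a cumulative relaxation curve to 5-HT. After a wash and 60 min recovery it was recontracted and a test-compound curve run. Potency is relative to 5-HT in the same preparation.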

Rattus norvegicus [6] = assay: Induction of gastric emptying rate in Sprague-Dawley rat at 5 mg/kg, iv administered prior to feeding along with cisplatin injection measured after 40 mins; type: functional, Stomach
In short: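 Male Sprague-Dawley rats (220–250 g) were fasted 18 h with water available. A 2 mL semisolid meal was given 30 min after drug, together with cisplatin 5 mg/kg i.v. Gastric emptying was determined 40 min later from stomach weights versus 0-time controls: [1 − test/control] × 100.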

Rattus norvegicus [7] = assay: Induction of gastric emptying rate in Sprague-Dawley rat at 0.1 mg/kg, po administered prior to feeding measured after 30 mins; type: functional, Stomach
In short: (§1)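 Male Sprague-Dawley rats (220–250 g) were fasted 18 h with free water. A 2 mL semisolid meal was gavaged 50 min after drug, and rats were killed 30 min later. Stomach plus contents were weighed. Gastric emptying (%) = [1 − test stomach weight/0-time control stomach weight] × 100.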

Rattus norvegicus [8] = assay: Induction of gastric emptying rate in Sprague-Dawley rat at 0.5 mg/kg, po administered prior to feeding measured after 30 mins; type: functional, Stomach; in short: as §1
[9] = Half life in rat at 5 mg/kg, po; type: ADME, organism-based; details: in vivo
[10] = Tmax in rat at 5 mg/kg, po; type: ADME, organism-based; details: in vivo
[11] = Cmax in rat at 5 mg/kg, po; type: ADME, organism-based; set-up: dose 5 mg/kg, route oral; details: in vivo
Rattus norvegicus [12] = assay: AUCinfinity in rat at 5 mg/kg, po; type: ADME, organism-based; set-up: dose 5 mg/kg, time infinity, route oral; details: in vivo
[13] = target: Cholecystokinin receptor type A (Homo sapiens) (UniProt P32238); details: 1 to 2 uM
[14] = target: D(2) dopamine receptor (Homo sapiens) (UniProt P14416); details: 1 to 2 uM
[15] = target: D(2) dopamine receptor (Homo sapiens) (UniProt P14416); details: 1 to 2 uM; remark: listed apart in the source
[16] = target: D(3) dopamine receptor (Homo sapiens) (UniProt P35462); details: 1 to 2 uM
[17] = target: Motilin receptor (Homo sapiens) (UniProt O43193); details: 1 to 2 uM
[18] = target: Muscarinic acetylcholine receptor M2 (Homo sapiens) (UniProt P08172); details: 1 to 2 uM
[19] = target: Muscarinic acetylcholine receptor M3 (Homo sapiens) (UniProt P20309); details: 1 to 2 uM
[20] = target: Kappa-type opioid receptor (Homo sapiens) (UniProt P41145); details: 1 to 2 uM
[21] = target: Mu-type opioid receptor (Homo sapiens) (UniProt P35372); details: 1 to 2 uM
[22] = target: Somatostatin receptor type 2 (Homo sapiens) (UniProt P30874); details: 1 to 2 uM
[23] = target: Substance-P receptor (Homo sapiens) (UniProt P25103); details: 1 to 2 uM
[24] = target: Substance-K receptor (Homo sapiens) (UniProt P21452); details: 1 to 2 uM
[25] = target: 5-hydroxytryptamine receptor 1A (Homo sapiens) (UniProt P08908); details: 1 to 2 uM
[26] = target: 5-hydroxytryptamine receptor 1B (Homo sapiens) (UniProt P28222); details: 1 to 2 uM
[27] = target: 5-hydroxytryptamine receptor 2A (Homo sapiens) (UniProt P28223); details: 1 to 2 uM
[28] = target: 5-hydroxytryptamine receptor 2B (Homo sapiens) (UniProt P41595); details: 1 to 2 uM
[29] = target: 5-hydroxytryptamine receptor 3A (Homo sapiens) (UniProt P46098); details: 1 to 2 uM
[30] = target: T1, 5-hydroxytryptamine receptor 4; details: 1 to 2 uM
[31] = target: Adrenergic receptor alpha-1 (Homo sapiens) (UniProt P35348+P25100+P35368); details: 1 to 2 uM
[32] = target: Adrenergic receptor alpha-2 (Homo sapiens) (UniProt P08913+P18825+P18089); details: 1 to 2 uM
[33] = target: Beta-1 adrenergic receptor (Homo sapiens) (UniProt P08588); details: 1 to 2 uM

T1 sequence (Q13639 whole entry): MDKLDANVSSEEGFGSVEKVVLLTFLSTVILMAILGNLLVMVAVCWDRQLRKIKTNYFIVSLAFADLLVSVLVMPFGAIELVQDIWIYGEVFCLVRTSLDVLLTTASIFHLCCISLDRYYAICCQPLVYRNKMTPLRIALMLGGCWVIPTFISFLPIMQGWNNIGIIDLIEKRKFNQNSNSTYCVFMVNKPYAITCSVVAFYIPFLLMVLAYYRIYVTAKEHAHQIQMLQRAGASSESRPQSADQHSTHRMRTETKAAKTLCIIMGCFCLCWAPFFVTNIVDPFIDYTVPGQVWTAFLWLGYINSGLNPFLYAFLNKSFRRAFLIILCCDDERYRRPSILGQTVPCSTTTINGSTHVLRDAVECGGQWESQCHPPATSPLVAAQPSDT
Chain of 5-hydroxytryptamine receptor 4 (Rattus norvegicus, UniProt Q62758) (Q62758 whole entry): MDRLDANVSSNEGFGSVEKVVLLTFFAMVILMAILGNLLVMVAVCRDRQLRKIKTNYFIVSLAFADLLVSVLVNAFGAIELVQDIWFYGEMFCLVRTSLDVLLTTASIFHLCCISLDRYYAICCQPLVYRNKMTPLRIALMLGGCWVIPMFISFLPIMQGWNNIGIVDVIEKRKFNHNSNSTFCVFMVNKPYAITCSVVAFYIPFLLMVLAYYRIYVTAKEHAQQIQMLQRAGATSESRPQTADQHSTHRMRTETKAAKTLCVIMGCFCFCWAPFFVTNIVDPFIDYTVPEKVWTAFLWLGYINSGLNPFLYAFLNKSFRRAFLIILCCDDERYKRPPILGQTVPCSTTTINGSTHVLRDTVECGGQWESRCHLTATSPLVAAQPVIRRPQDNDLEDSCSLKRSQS
Chain of Voltage-gated inwardly rectifying potassium channel KCNH2 (Q12809 whole entry): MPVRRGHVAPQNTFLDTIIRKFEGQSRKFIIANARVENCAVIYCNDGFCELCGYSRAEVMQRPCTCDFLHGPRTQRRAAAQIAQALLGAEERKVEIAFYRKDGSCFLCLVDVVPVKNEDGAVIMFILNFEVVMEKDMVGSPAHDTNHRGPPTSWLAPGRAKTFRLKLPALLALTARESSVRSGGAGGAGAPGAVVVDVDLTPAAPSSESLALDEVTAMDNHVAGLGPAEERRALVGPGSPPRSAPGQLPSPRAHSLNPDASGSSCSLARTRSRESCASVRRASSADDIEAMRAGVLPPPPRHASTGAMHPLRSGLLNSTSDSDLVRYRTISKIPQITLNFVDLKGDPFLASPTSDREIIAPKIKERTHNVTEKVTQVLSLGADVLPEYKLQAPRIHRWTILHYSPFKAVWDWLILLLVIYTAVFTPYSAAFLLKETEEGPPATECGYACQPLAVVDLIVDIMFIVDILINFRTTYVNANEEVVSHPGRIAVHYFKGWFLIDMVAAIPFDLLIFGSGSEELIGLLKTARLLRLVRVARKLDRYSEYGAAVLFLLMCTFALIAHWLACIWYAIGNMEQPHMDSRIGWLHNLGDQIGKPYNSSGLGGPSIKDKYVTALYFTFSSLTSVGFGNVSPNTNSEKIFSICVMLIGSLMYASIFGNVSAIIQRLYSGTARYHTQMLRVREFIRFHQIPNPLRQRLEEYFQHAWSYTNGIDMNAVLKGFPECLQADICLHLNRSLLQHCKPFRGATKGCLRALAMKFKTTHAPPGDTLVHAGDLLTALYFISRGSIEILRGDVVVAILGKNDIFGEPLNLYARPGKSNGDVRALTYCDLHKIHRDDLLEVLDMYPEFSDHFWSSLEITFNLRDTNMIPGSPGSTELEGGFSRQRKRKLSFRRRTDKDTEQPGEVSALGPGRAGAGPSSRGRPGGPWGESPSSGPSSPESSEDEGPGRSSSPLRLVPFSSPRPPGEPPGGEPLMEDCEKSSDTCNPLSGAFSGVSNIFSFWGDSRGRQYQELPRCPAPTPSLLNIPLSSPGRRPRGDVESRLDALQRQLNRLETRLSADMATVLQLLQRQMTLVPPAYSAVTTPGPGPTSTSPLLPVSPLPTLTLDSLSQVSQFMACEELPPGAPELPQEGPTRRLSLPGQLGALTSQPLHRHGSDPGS
Chain of D(2) dopamine receptor (Homo sapiens) (P14416 whole entry): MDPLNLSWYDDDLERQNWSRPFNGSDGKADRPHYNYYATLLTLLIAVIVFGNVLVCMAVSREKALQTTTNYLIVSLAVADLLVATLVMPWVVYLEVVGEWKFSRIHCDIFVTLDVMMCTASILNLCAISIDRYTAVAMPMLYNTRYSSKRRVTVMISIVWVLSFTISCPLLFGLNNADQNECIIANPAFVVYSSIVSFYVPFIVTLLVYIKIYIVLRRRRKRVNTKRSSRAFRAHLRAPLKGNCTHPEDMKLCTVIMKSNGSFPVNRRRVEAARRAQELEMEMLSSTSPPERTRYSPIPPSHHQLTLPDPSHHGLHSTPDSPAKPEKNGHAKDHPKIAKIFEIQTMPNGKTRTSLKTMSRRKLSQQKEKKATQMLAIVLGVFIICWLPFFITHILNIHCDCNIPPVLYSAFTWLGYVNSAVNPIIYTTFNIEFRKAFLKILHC
Chain of Motilin receptor (Homo sapiens) (O43193 whole entry): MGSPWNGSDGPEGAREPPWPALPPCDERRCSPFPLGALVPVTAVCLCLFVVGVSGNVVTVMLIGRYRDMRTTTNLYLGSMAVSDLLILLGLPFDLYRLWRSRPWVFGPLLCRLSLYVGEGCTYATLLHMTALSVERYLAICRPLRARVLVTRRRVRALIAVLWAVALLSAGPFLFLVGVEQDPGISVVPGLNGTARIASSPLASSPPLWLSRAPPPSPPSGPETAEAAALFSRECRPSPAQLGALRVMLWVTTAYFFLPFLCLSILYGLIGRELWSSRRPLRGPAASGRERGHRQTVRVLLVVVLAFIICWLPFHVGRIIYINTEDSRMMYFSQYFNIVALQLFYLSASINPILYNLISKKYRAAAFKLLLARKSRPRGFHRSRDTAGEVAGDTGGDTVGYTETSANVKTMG
Chain of Muscarinic acetylcholine receptor M2 (Homo sapiens) (P08172 whole entry): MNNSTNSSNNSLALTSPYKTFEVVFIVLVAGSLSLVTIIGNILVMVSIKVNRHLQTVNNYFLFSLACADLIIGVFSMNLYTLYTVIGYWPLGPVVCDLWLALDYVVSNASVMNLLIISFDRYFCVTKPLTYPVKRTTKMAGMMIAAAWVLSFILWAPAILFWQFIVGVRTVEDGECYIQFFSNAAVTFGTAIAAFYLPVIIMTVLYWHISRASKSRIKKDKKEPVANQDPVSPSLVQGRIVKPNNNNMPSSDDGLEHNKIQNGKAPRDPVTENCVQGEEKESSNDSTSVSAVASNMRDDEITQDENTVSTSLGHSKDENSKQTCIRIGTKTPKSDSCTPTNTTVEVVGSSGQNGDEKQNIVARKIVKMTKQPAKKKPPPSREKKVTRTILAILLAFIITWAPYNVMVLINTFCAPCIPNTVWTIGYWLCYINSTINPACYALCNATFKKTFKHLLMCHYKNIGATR
Chain of D(3) dopamine receptor (Homo sapiens) (P35462 whole entry): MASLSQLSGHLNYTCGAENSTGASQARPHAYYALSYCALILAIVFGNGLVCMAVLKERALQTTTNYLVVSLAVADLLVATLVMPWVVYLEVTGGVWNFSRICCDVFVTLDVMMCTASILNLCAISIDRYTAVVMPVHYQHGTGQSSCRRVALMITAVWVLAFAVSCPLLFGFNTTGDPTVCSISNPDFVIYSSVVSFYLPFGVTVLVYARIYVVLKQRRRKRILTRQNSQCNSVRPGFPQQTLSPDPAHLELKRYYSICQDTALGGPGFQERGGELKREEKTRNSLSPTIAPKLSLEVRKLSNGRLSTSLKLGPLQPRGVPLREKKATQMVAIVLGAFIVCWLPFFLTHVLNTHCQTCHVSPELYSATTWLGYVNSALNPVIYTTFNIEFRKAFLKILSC
Chain of 5-hydroxytryptamine receptor 1B (Homo sapiens) (P28222 whole entry): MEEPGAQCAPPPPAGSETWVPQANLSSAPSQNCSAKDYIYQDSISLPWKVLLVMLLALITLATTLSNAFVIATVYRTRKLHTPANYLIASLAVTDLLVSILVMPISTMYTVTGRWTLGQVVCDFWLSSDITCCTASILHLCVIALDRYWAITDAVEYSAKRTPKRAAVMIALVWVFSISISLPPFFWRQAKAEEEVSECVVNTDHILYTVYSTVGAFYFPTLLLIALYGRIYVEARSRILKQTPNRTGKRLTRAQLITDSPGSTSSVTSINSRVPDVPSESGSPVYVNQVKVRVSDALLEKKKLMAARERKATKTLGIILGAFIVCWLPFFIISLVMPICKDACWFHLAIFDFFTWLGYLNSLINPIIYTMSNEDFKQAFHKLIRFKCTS
Chain of Cholecystokinin receptor type A (Homo sapiens) (P32238 whole entry): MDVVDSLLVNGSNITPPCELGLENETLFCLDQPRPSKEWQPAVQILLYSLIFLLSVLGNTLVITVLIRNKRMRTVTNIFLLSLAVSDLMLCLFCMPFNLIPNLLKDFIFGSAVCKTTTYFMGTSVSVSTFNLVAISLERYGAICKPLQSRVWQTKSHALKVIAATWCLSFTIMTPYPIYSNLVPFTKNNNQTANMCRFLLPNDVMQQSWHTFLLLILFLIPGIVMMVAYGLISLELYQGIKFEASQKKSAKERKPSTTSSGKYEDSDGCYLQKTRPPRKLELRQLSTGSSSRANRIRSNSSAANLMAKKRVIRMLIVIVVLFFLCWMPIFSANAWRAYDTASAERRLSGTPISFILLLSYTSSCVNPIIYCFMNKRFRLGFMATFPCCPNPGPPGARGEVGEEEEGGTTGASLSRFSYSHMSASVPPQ
Chain of Mu-type opioid receptor (Homo sapiens) (P35372 whole entry): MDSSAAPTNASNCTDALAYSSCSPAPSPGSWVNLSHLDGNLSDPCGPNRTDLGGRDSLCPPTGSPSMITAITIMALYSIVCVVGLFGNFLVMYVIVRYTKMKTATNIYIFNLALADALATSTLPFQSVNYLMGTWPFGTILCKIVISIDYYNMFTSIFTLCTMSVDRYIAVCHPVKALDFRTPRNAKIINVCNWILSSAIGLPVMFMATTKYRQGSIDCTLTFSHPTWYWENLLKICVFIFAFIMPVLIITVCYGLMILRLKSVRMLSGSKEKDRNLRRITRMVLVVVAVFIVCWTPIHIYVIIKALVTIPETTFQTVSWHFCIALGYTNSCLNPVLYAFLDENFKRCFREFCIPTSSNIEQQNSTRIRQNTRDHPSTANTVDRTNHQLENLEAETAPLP

Compound: COc1cc(N)c(Cl)cc1C(=O)N[C@H]1CCN(CC2CCN(C(=O)C(C)C)CC2)C[C@H]1OC.CS(=O)(=O)O
- solubility [1]: > 10 mg/mL

Compound: COc1cc(N)c(Cl)cc1C(=O)N[C@@H]1CCN(CC2CCN(C(=O)C(C)C)CC2)C[C@@H]1OC
- IC50 [2]: 68 nM
- Activity (Rattus norvegicus [3]): 61.7%

Compound: COc1cc(N)c(Cl)cc1C(=O)N[C@H]1CCN(CC2CCN(C(=O)C(C)C)CC2)C[C@H]1OC.O=C(O)C(O)C(O)C(=O)O
- solubility [1]: > 30 mg/mL

Compound: CCOC(=O)N1CCC(CN2CC[C@H](NC(=O)c3cc(Cl)c(N)cc3OC)[C@H](OC)C2)CC1
- IC50 [2]: 377 nM
- Activity (Rattus norvegicus [3]): 55.9%

Compound: COc1cc(N)c(Cl)cc1C(=O)N[C@H]1CCN(CCCn2ncnn2)C[C@H]1OC
- IC50 [2]: 1120 nM
- IC50 [4]: > 10000 nM

Compound: Br.COc1cc(N)c(Cl)cc1C(=O)N[C@H]1CCN(CC2CCN(C(=O)C(C)C)CC2)C[C@H]1OC
- solubility [1]: < 5 mg/mL

Compound: COc1cc(N)c(Cl)cc1C(=O)N[C@H]1CCN(CC2CCN(C(=O)C(C)C)CC2)C[C@H]1OC.O=C(O)/C=C\C(=O)O
- solubility [1]: > 10 mg/mL

Compound: COc1cc(N)c(Cl)cc1C(=O)N[C@H]1CCN(CC2CCN(C(=O)C(C)C)CC2)C[C@H]1OC.O=C(O)CC(O)(CC(=O)O)C(=O)O
- solubility [1]: > 30 mg/mL

Compound: COc1cc(N)c(Cl)cc1C(=O)N[C@H]1CCN(CC2CCN(C(=O)C(C)C)CC2)C[C@H]1OC.Cl
- solubility [1]: > 15 mg/mL

Compound: COc1cc(N)c(Cl)cc1C(=O)N[C@H]1CCN(CC2CCN(C(=O)C(C)C)CC2)C[C@H]1OC
- IC50 [2]: > 10000 nM
- Activity (Rattus norvegicus [3]): 56.5%

Compound: COc1cc(N)c(Cl)cc1C(=O)N[C@H]1CCN(CC2CCN(C(=O)C(C)C)CC2)C[C@H]1OC (racemic) [listing 1 of 2 here]
- IC50 [2]: 134 nM
- EC50 [5]: 45.7 nM
- Activity (Rattus norvegicus [3]): 59.1%
- Activity (Rattus norvegicus [6]): 58.6%
- Activity (Rattus norvegicus [7]): 46.2%
- Activity (Rattus norvegicus [8]): 46.9%
- half-life [9]: 58.8 min
- Tmax [10]: 15 min
- Cmax [11]: 572 ng/mL
- AUC (Rattus norvegicus [12]): 483 ng·h/mL

Compound: COc1cc(N)c(Cl)cc1C(=O)N[C@H]1CCN(CC2CCN(C(=O)C(C)C)CC2)C[C@H]1OC (racemic) [listing 2 of 2 here]
- inhibition [13]: 50%
- inhibition [14]: 50%
- inhibition [15]: 50%
- inhibition [16]: 50%
- inhibition [17]: 50%
- inhibition [18]: 50%
- inhibition [19]: 50%
- inhibition [20]: 50%
- inhibition [21]: 50%
- inhibition [22]: 50%
- inhibition [23]: 50%
- inhibition [24]: 50%
- inhibition [25]: 50%
- inhibition [26]: 50%
- inhibition [27]: 50%
- inhibition [28]: 50%
- inhibition [29]: 50%
- inhibition [30]: 50%
- inhibition [31]: 50%
- inhibition [32]: 50%
- inhibition [33]: 50%

Compound: COc1cc(N)c(Cl)cc1C(=O)N[C@H]1CCN(CCCn2ccnc2)C[C@H]1OC (relative stereo)
- IC50 [2]: 1160 nM
- EC50 [5]: 251 nM

Compound: CCC(=S)N1CCC(CN2CC[C@H](NC(=O)c3cc(Cl)c(N)cc3OC)[C@H](OC)C2)CC1 (relative stereo)
- IC50 [2]: 593 nM
- Activity (Rattus norvegicus [3]): 61%

Compound: COc1cc(N)c(Cl)cc1C(=O)N[C@H]1CCN(CCC(=O)N2CCOCC2)C[C@H]1OC (relative stereo)
- IC50 [2]: 954 nM

Compound: COc1cc(N)c(Cl)cc1C(=O)N[C@H]1CCN(CC2CCN(C(=O)CC(C)C)CC2)C[C@H]1OC (relative stereo)
- Activity (Rattus norvegicus [3]): 54.3%

Compound: COc1cc(N)c(Cl)cc1C(=O)N[C@H]1CCN(CCC(=O)N2CCCC2)C[C@H]1OC (relative stereo)
- IC50 [2]: 920 nM

Compound: CCCOC(=O)N1CCC(CN2CC[C@H](NC(=O)c3cc(Cl)c(N)cc3OC)[C@H](OC)C2)CC1 (relative stereo)
- IC50 [2]: 134 nM
- Activity (Rattus norvegicus [3]): 57.7%

Compound: COc1cc(N)c(Cl)cc1C(=O)N[C@H]1CCN(CC2CCN(C(=S)C(C)C)CC2)C[C@H]1OC (relative stereo)
- IC50 [2]: 155 nM
- Activity (Rattus norvegicus [3]): 67.3%

Compound: COc1cc(N)c(Cl)cc1C(=O)N[C@H]1CCN(CCn2cccc2)C[C@H]1OC (relative stereo)
- IC50 [2]: 5760 nM

Compound: COc1cc(N)c(Cl)cc1C(=O)N[C@H]1CCN(CCCn2cccc2)C[C@H]1OC (relative stereo)
- IC50 [2]: 648 nM
- EC50 [5]: 676 nM

Compound: COc1cc(N)c(Cl)cc1C(=O)N[C@H]1CCN(CCC(=O)N2CCCCC2)C[C@H]1OC (relative stereo)
- IC50 [2]: 560 nM
- EC50 [5]: 1050 nM

Compound: COc1cc(N)c(Cl)cc1C(=O)N[C@H]1CCN(CC2CCN(C(=O)NC(C)C)CC2)C[C@H]1OC (relative stereo)
- IC50 [2]: 73 nM
- Activity (Rattus norvegicus [3]): 59.9%

Compound: CCC(=O)N1CCC(CN2CC[C@H](NC(=O)c3cc(Cl)c(N)cc3OC)[C@H](OC)C2)CC1 (relative stereo)
- IC50 [2]: 329 nM
- EC50 [5]: 380 nM
- Activity (Rattus norvegicus [3]): 57.8%

Compound: CCC(=O)N1CCCC(CN2CC[C@H](NC(=O)c3cc(Cl)c(N)cc3OC)[C@H](OC)C2)C1 (relative stereo)
- IC50 [2]: 493 nM
- EC50 [5]: 1550 nM

Compound: COc1cc(N)c(Cl)cc1C(=O)N[C@H]1CCN(CC2CCN(C(C)=O)CC2)C[C@H]1OC (relative stereo)
- IC50 [2]: 592 nM
- Activity (Rattus norvegicus [3]): 39.5%

Compound: CCCC(=O)N1CCC(CN2CC[C@H](NC(=O)c3cc(Cl)c(N)cc3OC)[C@H](OC)C2)CC1 (relative stereo)
- IC50 [2]: 178 nM
- Activity (Rattus norvegicus [3]): 48.6%

Compound: COc1cc(N)c(Cl)cc1C(=O)N[C@H]1CCN(CCCn2cncn2)C[C@H]1OC (relative stereo)
- IC50 [2]: 1270 nM
- IC50 [4]: 7710 nM
- EC50 [5]: 708 nM

Compound: COc1cc(N)c(Cl)cc1C(=O)N[C@H]1CCN(CC2CCN(C(=O)N(C)C)CC2)C[C@H]1OC (relative stereo)
- IC50 [2]: 52 nM
- Activity (Rattus norvegicus [3]): 46%

Compound: CCC(=O)N1CCC(CCN2CC[C@H](NC(=O)c3cc(Cl)c(N)cc3OC)[C@H](OC)C2)CC1 (relative stereo)
- IC50 [2]: 805 nM

Compound: COc1cc(N)c(Cl)cc1C(=O)N[C@H]1CCN(CCC(=O)N2CCC(Cc3ccccc3)CC2)C[C@H]1OC (relative stereo)
- IC50 [2]: 66 nM
- EC50 [5]: 6030 nM

Compound: COc1cc(N)c(Cl)cc1C(=O)N[C@H]1CCN(CC2CCN(C(=O)C(C)(C)C)CC2)C[C@H]1OC (relative stereo)
- IC50 [2]: 118 nM
- EC50 [5]: 100 nM
- Activity (Rattus norvegicus [3]): 56.4%
- Activity (Rattus norvegicus [6]): 56.6%
- half-life [9]: 46.2 min
- Tmax [10]: 15 min
- Cmax [11]: 345 ng/mL
- AUC (Rattus norvegicus [12]): 263 ng·h/mL

Compound: COC(=O)N1CCC(CN2CC[C@H](NC(=O)c3cc(Cl)c(N)cc3OC)[C@H](OC)C2)CC1 (relative stereo)
- IC50 [2]: 190 nM
- Activity (Rattus norvegicus [3]): 56.2%

Compound: COc1cc(N)c(Cl)cc1C(=O)N[C@H]1CCN(CCCOc2ccc(F)cc2)C[C@H]1OC (relative stereo) [REL-CISAPRIDE]
- Activity (Rattus norvegicus [3]): 57.1%
- Activity (Rattus norvegicus [6]): 57.2%
- half-life [9]: 88.8 min
- Tmax [10]: 15 min
- Cmax [11]: 104 ng/mL
- AUC (Rattus norvegicus [12]): 142 ng·h/mL
